One may read the IC50 as the concentration that inhibits the measured activity by half. What is called IC70 is the concentration needed for an effect of 70%. The T/C is the result in the treated group divided by that in the control group, in per cent.

What all share (type): functional
Test [1] relates to DU-145. In words: Antiproliferative activity against human DU145 cells assessed as reduction in cell growth incubated for 96 hrs by propidium iodide based 2D monolayer assay. Particulars: DU-145, 96 h. The essentials: (§1)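 After 24 h recovery, compound in medium or medium alone (control wells) was added at 10 half-log concentrations from 0.0032 to 100 µM, in triplicate, with at most 0.3% DMSO. After 96 h, wells were PBS-washed, stained with 7 µg/ml PI and 0.1% Triton X-100, and fluorescence read at 530/620 nm. IC50 came from a 4-parameter fit, geometric mean.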

Test [2] deals with VCaP. The test can be described thus: Antiproliferative activity against human VCaP cells assessed as T/C value at 3.2 x 10^-3 uM incubated for 96 hrs by propidium iodide based 2D monolayer assay. The procedure, abridged: (§2)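 VCaP cells in RPMI 1640 with 10% FCS at 37 °C, 5% CO2, seeded 4,000–20,000 cells/well and left 24 h before dosing. Compounds from DMSO stocks were diluted in half-log steps in medium, 10 concentrations 0.0032–100 μM, triplicate wells, max 0.3% DMSO. After 96 h, cells were washed, stained with 7 μg/ml propidium iodide plus 0.1% Triton X-100 for 1–2 h at room temperature, and fluorescence read at ex 530/em 620 nm.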

For test [3], the system named is VCaP. In words: Antiproliferative activity against human VCaP cells assessed as T/C value at 1 x 10^-2 uM incubated for 96 hrs by propidium iodide based 2D monolayer assay. The essentials: (§3)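 Cells were kept in RPMI 1640 with 25 mM HEPES, 10% FCS and gentamicin at 37 °C under 5% CO2, and plated at 4,000-20,000 cells/well. After 24 h recovery, compound in medium or medium alone (control wells) was added at 10 half-log concentrations from 0.0032 to 100 µM, in triplicate, with at most 0.3% DMSO. After 96 h, wells were PBS-washed, stained with 7 µg/ml PI and 0.1% Triton X-100, and fluorescence read at 530/620 nm. IC50 came from a 4-parameter fit, geometric mean.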

Test [4] relates to VCaP. The test can be described thus: Antiproliferative activity against human VCaP cells assessed as T/C value at 1 x 10^-1 uM incubated for 96 hrs by propidium iodide based 2D monolayer assay. The essentials: as §3
Test [5] deals with VCaP. The test can be described thus: Antiproliferative activity against human VCaP cells assessed as T/C value at 3.2 x 10^1 uM incubated for 96 hrs by propidium iodide based 2D monolayer assay. The essentials: as §2
In a further test the test system is LNCaP. In words: Antiproliferative activity against human LNCAP cells assessed as T/C value at 1 x 10^2 uM incubated for 96 hrs by propidium iodide based 2D monolayer assay. The procedure, abridged: as §3
For test [6], the system named is CWR22R. The test can be described thus: Antiproliferative activity against human 22Rv1 cells assessed as T/C value at 3.2 x 10^-1 uM incubated for 96 hrs by propidium iodide based 2D monolayer assay. The procedure, abridged:
as §3

In test [7] the test system is CWR22R. The test can be described thus: Antiproliferative activity against human 22Rv1 cells assessed as T/C value at 3.2 uM incubated for 96 hrs by propidium iodide based 2D monolayer assay. The procedure, abridged: as §3
Test [8] concerns CWR22R. In words: Antiproliferative activity against human 22Rv1 cells assessed as T/C value at 1 x 10^1 uM incubated for 96 hrs by propidium iodide based 2D monolayer assay. The procedure, abridged:
as §3

Test [9] has as its system DU-145. The test can be described thus: Antiproliferative activity against human DU145 cells assessed as T/C value at 3.2 x 10^-1 uM incubated for 96 hrs by propidium iodide based 2D monolayer assay. The essentials:
as §1

For test [10], the system named is DU-145. In words: Antiproliferative activity against human DU145 cells assessed as T/C value at 1 uM incubated for 96 hrs by propidium iodide based 2D monolayer assay. The procedure, abridged: as §1
In test [11] the test system is DU-145. In words: Antiproliferative activity against human DU145 cells assessed as T/C value at 1 x 10^1 uM incubated for 96 hrs by propidium iodide based 2D monolayer assay. The essentials: as §1
The test system of test [12] is MCF7. The test can be described thus: Antiproliferative activity against human MCF7 cells assessed as T/C value at 3.2 x 10^-3 uM incubated for 96 hrs by propidium iodide based 2D monolayer assay.
The subject of test [13] is MCF7. In words: Antiproliferative activity against human MCF7 cells assessed as T/C value at 1 x 10^-2 uM incubated for 96 hrs by propidium iodide based 2D monolayer assay.
The subject of test [14] is MCF7. The test can be described thus: Antiproliferative activity against human MCF7 cells assessed as T/C value at 3.2 x 10^-1 uM incubated for 96 hrs by propidium iodide based 2D monolayer assay.
Test [15] deals with MCF7. In words: Antiproliferative activity against human MCF7 cells assessed as T/C value at 3.2 uM incubated for 96 hrs by propidium iodide based 2D monolayer assay.
Test [16] relates to MCF7. The test can be described thus: Antiproliferative activity against human MCF7 cells assessed as reduction in cell growth incubated for 96 hrs by propidium iodide based 2D monolayer assay. Particulars: MCF7, 96 h.

Molecules are shown by their SMILES.

`CC(O)(CSc1cc(C(F)(F)F)cc(C(F)(F)F)c1)C(=O)Nc1cccc(C(F)(F)C(F)(F)F)c1` (racemic): the IC50 in the test with DU-145 [1] turned out to be 8.9 µM; with MCF7 [16], 8.52 µM. Besides, the IC70 with DU-145 [1] was 9.6 µM; in the test with MCF7 [16], 10.8 µM. The T/C is reported as 104% in the test on VCaP [2]; 107% in the test with VCaP [3]; 115% in the test with VCaP [4]; 20% in the test on VCaP [5]; 7% with LNCaP; 107% in the test on CWR22R [6]. Moreover, the T/C with CWR22R [7] is listed as 75%; in the test with CWR22R [8], 9%; in the test with DU-145 [9], 135%; with DU-145 [10], 134%; in the test on DU-145 [11] it was 22%; with MCF7 [12] it was 86%. The T/C in the test on MCF7 [13] is given as 115%; in the test on MCF7 [14], 121%; in the test on MCF7 [15], 109%.
With `CC(O)(COc1ccc(C(F)(F)C(F)(F)F)cc1)C(=O)Nc1cc(C(F)(F)F)cc(C(F)(F)F)c1` (racemic), the results for the IC50 with DU-145 [1] and with MCF7 [16] were 6.8 µM and 4.01 µM, respectively. For the same compound, the IC70 with DU-145 [1] worked out at 7.99 µM; in the test on MCF7 [16], 6.15 µM. For the same compound, the T/C turned out to be 76% in the test on VCaP [2]; 91% with VCaP [3]; 89% with VCaP [4]; 6% in the test on VCaP [5]; 1% in the test with LNCaP; 108% in the test on CWR22R [6]. For the same compound, the T/C with CWR22R [7] is 29%; in the test with CWR22R [8], 9%; in the test with DU-145 [9] it was 123%; in the test with DU-145 [10], 115%; in the test on DU-145 [11], 13%; with MCF7 [12], 103%. Further, the T/C in the test with MCF7 [13] came to 100%; with MCF7 [14] it was 118%; in the test on MCF7 [15], 57%.

The values are drawn from ChEMBL document CHEMBL4364301 (Eur J Med Chem, 2019).
